Source: PubChem BioAssay
Values without a mark were called inactive. Inconclusive results are not listed. Calls of active or inactive are those of the source.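 Rule for the calls, unless noted: active = cell viability at or below a set limit in both duplicate runs, the limit being the all-compound median minus 4 SD (cut at about 23% in these data, passing the limit was not always enough); inconclusive = no clear call, values can overlap the other calls; inactive = the rest.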

What was measured:
[1] = OD615 S. cerevisiae growth inhibition, permissive medium, pilot counter-assay, permissive growth control for S. cerevisiae lifespan shortening project (AID 705;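 active = growth inhibition above 25% in both replicates, a cutoff set 3 SD above the mean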); conditions: OD615, 24 h, at 10 µM, stronger effect = higher value
In short: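 System: Engineered DeaD yeast | Buffer or medium: SC raffinose/galactose permissive medium | Doses: 10 µM single dose, 0.25% DMSO | Times: 24 h exposure, 30 °C | Measured by: OD615 turbidity read | Read-out: Yeast growth inhibition indicated by reduced 24 h OD615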

[2] = Restrictive medium S. cerevisiae growth inhibition, OD615, pilot screen of yeast lifespan reduction project, restrictive growth control (AID 706;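 active = growth inhibition above a set limit, 3 SD over mean compound inhibition, in both replicates, cut at about 43% in these data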;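 note: modified DeaD lifespan yeast strain shifted to restrictive glucose medium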); conditions: OD615, 48 h, at 10 µM, stronger effect = higher value
In short: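 Assay system: engineered S. cerevisiae DeaD strain; Buffer or medium: CSMM-D glucose medium; Dosing: 10 µM compound, 0.25% DMSO; Times: cell pre-growth 4 h, compound exposure 48 h, 30 °C; Detection: absorbance (optical density) measured at 615 nm.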

[3] = viability gain of MRP-1-high H69AR cells under doxorubicin, pilot screen, MRP-1 activator project, CellTiter-Glo, duplicate (AID 807;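 active = viability increase at or above a cutoff of the median across tested compounds plus 3 SD, cut at about 8.5% in these data, passing the limit was not always enough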;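 note: compound pretreatment 18-22 h then 72 h combined with doxorubicin; 0% = doxorubicin alone and 100% = vehicle without doxorubicin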); conditions: H69AR viability with doxorubicin, CellTiter-Glo luminescence; at 10 µM; stronger effect = higher value
[4] = growth suppression of beta-catenin knockout HCT116, pilot screen, human colon tumor cells (AID 823); conditions: CellTiter-Glo, 60 h, at 10 µM, stronger effect = lower value;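 note: 0% = wells killed by 20 µM Hyamine and 100% = untreated DMSO cell wells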
[5] = growth suppression of PTEN-deleted HCT116, pilot screen, cell-based, HCT116 clonal line, CellTiter-Glo (AID 824;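 active = viability at or below 27.92% in each of two runs, the all-compound median minus 4 SD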;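 note: 0% = 20 µM Hyamine control and 100% = vehicle cell control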); conditions: 60 h, at 10 µM, stronger effect = lower value
[6] = inhibitors of the yeast RAM network, pilot screen, dse1pr::URA3 reporter, 5-FOA selection (AID 869;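 active = inhibition over a set limit, the all-compound mean plus 3 SD, in both replicate runs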;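 note: 0% = DMSO wells with no growth and 100% = 10 µM 1-NA-PP1 with full growth; RAM network block rescues cells from 5-FOA so hits raise OD615 growth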); conditions: S. cerevisiae dse1pr::URA3 5-FOA growth, OD615, 2 d; at 10 µM; stronger effect = higher value; strain carries analog-sensitive mutant Cbk1 kinase
[7] = RAM signaling pathway blockade in yeast – S. cerevisiae, Pdr1DBD-CYC8 efflux-inhibited sensitized strain, primary screen (AID 1298;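 active = RAM network inhibition above 8.4% in each of two replicates, 3 SD over the compound average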;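 note: 0% = DMSO untreated cells without growth and 100% = 10 µM 1-NA-PP1 full growth; higher means more yeast growth rescued from 5-FOA killing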); conditions: S. cerevisiae cbk1-as DSE1-URA3 strain, 5-FOA growth OD615, 2 d; at 50 µM; stronger effect = higher value

Compound	growth inhibition [1]	growth inhibition [2]	viability increase [3]	viability [4]	viability [5]	inhibition [6]	RAM network inhibition [7]
CN1CCN(C(=O)c2ccc3c(c2)N(Cc2ccc(Cl)cc2)C(=O)c2ccccc2S3=O)CC1 (configuration not stated)	-0.89%	-13.2%	-4.61%	80.3%	83%	0.215%	1.3%
C=C(C)Cn1c(SCC(=O)O)nc2c1c(=O)[nH]c(=O)n2C	-15.9%	-14%	1.02%	96.7%	98.8%	0.63%	3.24%
CCn1c(=O)cc(OCC(=O)Nc2ccccc2C#N)c2ccccc21	-22.1%	-8.12%	-1.86%	95.1%	94.7%	2.12%	4.46%
O=C1C2ON(c3ccccc3)C(c3ccncc3)C2C(=O)N1c1ccc(N2CCOCC2)cc1 (configuration not stated)	-13.7%	0.35%	-0.72%	104%	103%	2.51%	0.47%
CC1CCN(CCCn2c(=S)[nH]c3ccccc3c2=O)CC1	1.02%	10.3%	-2.18%	91.3%	93.7%	1.1%	0.66%
CC1(C)CC(N2CCN(c3ccccc3)CC2)=CC(=[N+]2CCCC2)C1	-2.24%	-20.8%	-3.22%	18.1% (active)	18.4% (active)	1.37%	0.52%
CC1(C(=O)NC2CCCCC2)CCC(=O)N1Cc1cccnc1 (configuration not stated)	-8.59%	-7.4%	-0.54%	102%	104%	0.95%	0.89%
COC(=O)c1ccc(NC(=O)CNC(=O)C2CCCCC2)cc1	-0.115%	-0.73%	-0.57%	98.4%	88.1%	0.625%	1.94%
COc1ccc(NC(=O)C2CCN(S(=O)(=O)c3ccc(OC)c(OC)c3)CC2)c(OC)c1	-1.19%	4.12%	-0.83%	94.7%	88.6%	1%	1.41%
COC1=C(OC)c2ccccc2C(C(=O)O)N/C1=C(/C)Nc1ccncc1 (configuration not stated)	-5.63%	-2.54%	-0.91%	94.7%	91.5%	1.11%	-1.82%
CC1=C(C#N)C2C(/C1=N/O)C2(C)C (configuration not stated)	-4.15%	-6.87%	-1.76%	95%	85.3%	0.79%	1.21%
Cn1c(/N=C/c2cccs2)nc2ccccc21	-8.72%	-5.94%	-2.39%	93.9%	94.8%	2.46%	1.77%
COc1ccc(OC)c(C(C)NC(=O)c2ccco2)c1 (configuration not stated)	-6.2%	2.66%	-5.99%	40.8%	35.4%	0.005%	0.72%
Cc1noc(C(=O)Nc2c(C)nn(Cc3ccccc3)c2C)c1Cl	-7.73%	7.98%	0.04%	93.1%	88.7%	2.25%	3.63%
O=C(Nc1nnc(-c2ccco2)o1)C1CCCCC1	-17%	-13.8%	-1.58%	99.1%	93.2%	1.52%	0.58%
Cc1cnc(C(=O)OCC(=O)Nc2ccc(Cl)cc2)cn1	-19%	-21%	-2.99%	101%	92.8%	3.85%	3.15%
C=CCOC(=O)CCP(=O)(CCC(=O)OCC=C)c1ccccc1	5.05%	1.05%	-1.13%	96.5%	98.8%	-0.22%	-1.29%
CCCCOC(=O)C(C)Oc1ccc(=O)n(-c2ccccc2)n1 (configuration not stated)	-4.39%	-6.44%	-1.41%	98%	88.4%	1.26%	2.76%

Compound	growth inhibition [1]	growth inhibition [2]	viability increase [3]	viability [4]	viability [5]	inhibition [6]	RAM network inhibition [7]
COC(=O)c1ccsc1NC(=O)C1=COCCO1	-9%	-1.36%	-0.42%	106%	102%	0.91%	2.35%
Cn1c(C(=O)NCc2ccccn2)cc2c(=O)n(C)c3ccccc3c21	-1.81%	0.035%	-4.13%	103%	89.5%	0.965%	-0.15%
O=C(CCn1c(=O)oc2ccccc21)Nc1cccc(Cl)c1	-14.4%	-11%	0.42%	92.8%	96.4%	2.17%	2.21%
CC(Oc1ccc(Cl)cc1Cl)C(=O)NCCCN1CCOCC1 (configuration not stated)	-8.88%	-10.2%	0.14%	96%	95%	-0.36%	0.47%
O=C(Nc1nccs1)c1cc(S(=O)(=O)N2CCOCC2)ccc1Cl	-0.79%	-2.65%	-3.96%	97.8%	91%	1.35%	4.18%
Cc1cc2oc(C(=O)NCc3ccncc3)c(C)c2cc1C	-3.59%	10.7%	0.54%	96.4%	89.6%	0.7%	-0.89%
COc1ccc(NC(=O)CSc2nnc(-c3ccc(C)cc3)n2N)cc1	-3.98%	-4.99%	0.54%	100%	92.8%	1.1%	2.69%
O=C(C1CCCN(S(=O)(=O)c2cccc3cccnc23)C1)N1CCc2ccccc21 (configuration not stated)	-2.7%	-3.75%	-5.63%	68.7%	66.7%	1.5%	3.58%
CC(CC1C(C#N)=C(N)OC2=C1C(=O)CCC2)c1ccccc1 (configuration not stated)	-23.1%	-13.3%	-1.89%	98.6%	99.3%	0.91%	5.88%
COc1ccc(C2C(C(=O)NCCN(C)C)c3cc(OC)c(OC)cc3C(=O)N2C)cc1OC (configuration not stated)	-3.47%	-1.52%	-1.38%	101%	104%	1.56%	3.25%
COc1ccc(C2c3c(oc4ccc(F)cc4c3=O)C(=O)N2CCN2CCOCC2)cc1OC (configuration not stated)	-0.77%	4.3%	-1.12%	107%	108%	0.315%	2.7%
CCOC(=O)CCn1cc(F)c(=O)n(Cc2ccccc2)c1=O	3.69%	2.14%	-0.3%	105%	96.1%	0.42%	1.43%
COc1ccc(N2CSC3=C(C#N)C(c4cc(OC)ccc4OC)CC(=O)N3C2)c(OC)c1 (configuration not stated)	-1.38%	21.7%	-6.09%	80.5%	82.6%	0.54%	2.28%
COCCNC(=O)C1CC(=O)N(c2ccc(F)c(Cl)c2)C1 (configuration not stated)	-2.14%	-4%	0.07%	105%	95.7%	0.835%	1.14%
Cc1ccc(-c2nn3c(C)nnc3s2)cc1NC(=O)C(C)C	-1.65%	13.7%	-2.89%	110%	105%	0.965%	-0.58%
O=C(CCCCn1c(=O)[nH]c2ccccc2c1=O)NC1CCN(Cc2ccccc2)CC1	-14.6%	-22.8%	-0.32%	91.4%	89%	0.41%	0.63%
CC(=O)c1c(NC(=O)C(C)C)nc(C)nc1-c1ccccc1	-6.5%	-8.2%	-0.66%	98.4%	100%	1.69%	-0.83%
Cc1ccc(S(=O)(=O)N(C)Cc2nc(-c3ccc(Br)cc3)no2)cc1	-3.27%	-0.88%	0.27%	89.5%	87.8%	2.72%	3.02%
